Data: ChEMBL document CHEMBL1152814, “Novel cyano- and amidinobenzothiazole derivatives: synthesis, antitumor evaluation, and X-ray and quantitative structure-activity relationship (QSAR) analysis” (J Med Chem, 2009)
pIC50: −log10 of the molar value. The source made the active and inactive calls. No cut-off for these calls is given here.

Key:
MIA PaCa-2 = assay: Antiproliferative activity against human MIAPaCa2 cells after 72 hrs by MTT assay; assay type: functional, cell-based; conditions: MIA PaCa-2, 72 h
In short: (§1)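 Monolayers in DMEM with 10% FBS, 2 mM L-glutamine, penicillin/streptomycin, 37 °C, 5% CO2. Seeded at 3 × 10³ to 6 × 10³ cells/well on day 0. Agents added the next day in five 10-fold dilutions (10^-8–10^-4 mol/L), with a DMSO solvent control (max 0.25%). MTT read at 570 nm after 72 h. Quadruplicate points, three experiments. IC50 is the concentration giving 50% growth inhibition.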

HeLa = assay: Antiproliferative activity against human HeLa cells after 72 hrs by MTT assay; assay type: functional, cell-based; in short: as §1
NCI-H460 [1] = assay: Antiproliferative activity against human H460 cells after 72 hrs by MTT assay; assay type: functional, cell-based; conditions: NCI-H460, 72 h; in short: as §1
SW-620 = assay: Antiproliferative activity against human SW620 cells after 72 hrs by MTT assay; assay type: functional, cell-based; conditions: SW-620, 72 h; in short: as §1
[2] = Antiproliferative activity against human WI38 cells after 72 hrs by MTT assay; assay type: cell-based; conditions: WI-38, 72 h; in short: as §1
MCF7 = assay: Antiproliferative activity against human MCF7 cells after 72 hrs by MTT assay; assay type: functional, cell-based; conditions: MCF7, 72 h; in short: as §1
NCI-H460 [3] = assay: Induction of apoptosis in human H460 cells assessed as early apoptotic cells at 10 uM after 48 hrs using annexin V staining by FACS; assay type: functional
In short: (§2)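 H 460 cells seeded at 2 × 10⁵/well and exposed for 48 h (5, 10 or 50 µM) against a vehicle control. Floating and attached cells were pooled and washed in binding buffer (10 mM HEPES, 140 mM NaCl, 2.5 mM CaCl2, pH 7.4). They were stained 20 min with annexin V Alexa Fluor 488 and 1 µg/mL 7-AAD, then read by flow cytometry. Quadrants: viable, early apoptotic, late apoptotic.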

NCI-H460 [4] = assay: Induction of apoptosis in human H460 cells assessed as early apoptotic cells after 48 hrs using annexin V staining by FACS; assay type: functional, cell-based; in short: as §2
NCI-H460 [5] = assay: Induction of apoptosis in human H460 cells assessed as viable cells after 48 hrs using annexin V staining by FACS; assay type: functional, cell-based; in short: as §2
NCI-H460 [6] = assay: Cell cycle arrest in human H460 cells assessed as reduction of percentage of cells in S phase at 5 to 50 uM after 24 hrs using propidium iodide staining by FACS; assay type: functional, cell-based
In short: (§3)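 H 460 cells seeded at 2 × 10⁵/well and treated after overnight incubation with 5, 10 or 50 µM for 24 or 48 h. Attached and floating cells were pooled, fixed in 70% ethanol, treated with 0.2 µg/µL RNase A (37 °C, 15 min) and stained with 50 µg/mL propidium iodide. Flow cytometry counted 20000 events, in duplicate across two independent experiments.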

NCI-H460 [7] = assay: Induction of apoptosis in human H460 cells assessed as late apoptotic cells after 48 hrs using annexin V staining by FACS; assay type: functional, cell-based; in short: as §2
NCI-H460 [8] = assay: Induction of apoptosis in human H460 cells assessed as late apoptotic cells at 10 uM after 48 hrs using annexin V staining by FACS; assay type: functional; in short: as §2
NCI-H460 [9] = assay: Cell cycle arrest in human H460 cells assessed as reduction of percentage of cells in S phase at 5 to 50 uM after 48 hrs using propidium iodide staining by FACS; assay type: functional, cell-based; in short: as §3
NCI-H460 [10] = assay: Induction of apoptosis in human H460 cells assessed as viable cells at 10 uM after 48 hrs using annexin V staining by FACS; assay type: functional; conditions: NCI-H460, 48 h, read-out: Activity; in short: as §2
HEp-2 = assay: Antiproliferative activity against human Hep2 cells after 72 hrs by MTT assay; assay type: functional, cell-based; conditions: HEp-2, 72 h; in short: as §1

| pIC50 (MIA PaCa-2) | pIC50 (HeLa) | pIC50 (NCI-H460 [1]) | pIC50 (SW-620) | pIC50 (MCF7) | SMILES | pIC50 [2] | Activity (NCI-H460 [3]) [%] | Activity (NCI-H460 [4]) | Activity (NCI-H460 [5]) | Activity (NCI-H460 [6]) | Activity (NCI-H460 [7]) | Activity (NCI-H460 [8]) [%] | Activity (NCI-H460 [9]) | viability at 10 µM (NCI-H460 [10]) [%] | pIC50 (HEp-2) |
| --- | --- | --- | --- | --- | --- | --- | --- | --- | --- | --- | --- | --- | --- | --- | --- |
| 4.52 | 4.74 | 4.80 | 4.74 | 5.22 | CC(C)NC(=N)c1ccc(Nc2nc3ccc(C(=N)NC(C)C)cc3s2)cc1 | 4.04 |  |  |  |  |  |  |  |  |  |
| 4.49 | 4.89 | 4.66 | 4.46 | 4.89 | CC(C)NC(=N)c1ccc2nc(NC(=O)c3ccc(F)cc3)sc2c1 | < 4.00 |  |  |  |  |  |  |  |  |  |
| 4.96 | 5.15 | 5.30 | 4.82 | 4.89 | CC(C)NC(=N)c1ccc2nc(Nc3ncccn3)sc2c1 | 4.12 |  |  |  |  |  |  |  |  |  |
| 5.74 | 5.85 | 5.80 | 5.77 | 5.77 | c1cnc(Nc2nc3ccc(C4=NCCN4)cc3s2)nc1 | 5.77 |  |  |  |  |  |  |  |  |  |
| 5.70 | 5.70 | 5.70 | 6.00 | 5.70 | Cc1ccc(Nc2nc3ccc(C4=NCCN4)cc3s2)nc1.Cl.Cl | 5.22 | 6.98 | Dose-dependent effect | Dose-dependent effect | Active | Dose-dependent effect | 2.3 | Active | 89 |  |
| 5.52 | 5.52 | 5.70 | 5.70 | 5.70 | Cc1cccnc1Nc1nc2ccc(C3=NCCN3)cc2s1 |  |  |  |  |  |  |  |  |  |  |
| 4.92 | 5.05 | 4.82 | 4.89 | 5.30 | CC(C)NC(=N)c1ccc2nc(Nc3ccc(Cl)cn3)sc2c1 | 4.77 |  |  |  |  |  |  |  |  |  |
| 5.52 | 5.30 |  | 5.05 | 5.15 | N#Cc1ccc2nc(Nc3ncccn3)sc2c1 | ≤ 5.00 |  |  |  |  |  |  |  |  | 5.30 |
| 4.42 | 4.80 | 4.82 | 4.52 | 4.66 | CC(C)NC(=N)c1ccc2nc(NC(=O)c3ccccc3)sc2c1 | < 4.00 |  |  |  |  |  |  |  |  |  |
| 5.30 | 5.05 |  | < 5.00 | < 5.00 | Cc1ccc(Nc2nc3ccc(C#N)cc3s2)nc1 | 5.40 |  |  |  |  |  |  |  |  | < 5.00 |
| 5.40 | 5.52 |  | 5.40 | < 5.00 | Cc1ccnc(Nc2nc3ccc(C#N)cc3s2)c1 | ≤ 5.00 |  |  |  |  |  |  |  |  | 5.15 |
